Columns and labels:
[1] = system: sulfite oxidase (SUOX) mRNA; assay: Real-time RT-PCR of SUOX steady-state mRNA in treated TE 671 cells; format: cell-based, human; conditions: 24 hr, 0.005–0.5 μM, ΔΔCt method, HPRT1 internal standard
Outline: (§1)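 TE 671 cells were pre-grown 72 hr in phenol red–free DMEM, plated at 4 ×10⁴ cells/well in 10% dialyzed FCS medium, equilibrated 24 hr, and dosed 24 hr (DMSO carrier, quadruplicate per dose). Total RNA (1 μg) was reverse-transcribed with poly T primers for 60 min at 42°C. SYBR Green qPCR used 60°C annealing, 44 cycles and a melt curve, with samples in quadruplicate; mean ± SE.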

[2] = system: 3′-phosphoadenosine 5′-phosphosulfate synthase 1 (PAPSS1) mRNA; assay: Real-time RT-PCR of PAPSS1 steady-state mRNA in treated TE 671 cells; format: cell-based, human; conditions: 24 hr, 0.005–0.5 μM, ΔΔCt method, HPRT1 internal standard
Outline: as §1

[3] = system: cysteine dioxygenase type I (CDO1) mRNA; assay: Real-time RT-PCR of CDO1 steady-state mRNA in treated TE 671 cells; format: cell-based, human; conditions: 24 hr, 0.005–0.5 μM, ΔΔCt method, HPRT1 internal standard
Outline: as §1

[4] = molecular target: T1, human DHEA sulfotransferase (SULT 2A1) (Homo sapiens, UniProt Q06520); assay: Inhibition of sulfation of tritiated DHEA by SULT 2A1 in human liver cytosol; format: biochemical
T1 sequence (Q06520 1-285): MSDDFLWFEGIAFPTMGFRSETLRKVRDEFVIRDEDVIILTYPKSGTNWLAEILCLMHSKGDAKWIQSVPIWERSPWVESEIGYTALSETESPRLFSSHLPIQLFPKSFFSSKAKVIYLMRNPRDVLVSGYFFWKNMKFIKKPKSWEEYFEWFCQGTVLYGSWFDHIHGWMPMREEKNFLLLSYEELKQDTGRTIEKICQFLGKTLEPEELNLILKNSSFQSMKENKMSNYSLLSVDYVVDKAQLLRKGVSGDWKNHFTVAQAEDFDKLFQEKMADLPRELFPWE

SULT 2A1 = conditions: read-out: Km of SULT 2A1 for DHEA; ref Chang et al. 2001; cited from earlier work

Oc1ccc(Cl)cc1Cl [2,4-dichlorophenol]
SUOX mRNA expression level relative to undosed control [1]: did not show significant decreases | PAPSS1 mRNA expression level relative to undosed control [2]: did not show significant decreases | CDO1 mRNA expression level relative to undosed control [3]: did not show significant decreases

Cc1cc(O)ccc1Cl [4-chloro-3-methylphenol]
SUOX mRNA expression level relative to undosed control [1]: did not show significant decreases | PAPSS1 mRNA expression level relative to undosed control [2]: did not show significant decreases | CDO1 mRNA expression level relative to undosed control [3]: did not show significant decreases

CCCCCCCCCc1ccc(O)cc1 [4-n-Nonylphenol, 4-n-nonylphenol]
PAPSS1 mRNA expression level relative to undosed control [2]: very significant dose-dependent decrease | Ki [4]: 10.5 ± 0.6 µM

CC(C)(C)CC(C)(C)c1ccc(O)cc1 [4-tert-Octylphenol, 4-tert-octylphenol]
Ki [4]: 2.8 ± 0.1 µM

CC(C)(c1ccc(O)cc1)c1ccc(O)cc1 [Bisphenol A, bisphenol A]
Ki [4]: 16.3 ± 0.8 µM

C[C@]12CC[C@H](O)CC1=CC[C@@H]1[C@@H]2CC[C@]2(C)C(=O)CC[C@@H]12 [DHEA, dehydroepiandrosterone]
Km (SULT 2A1): ~2 µM

CCCCOC(=O)c1ccccc1C(=O)OCCCC [Dibutyl phthalate, dibutyl phthalate]
Ki [4]: 21.5 ± 1.4 µM

CC(C)CCCCCCCOC(=O)c1ccccc1C(=O)OCCCCCCCC(C)C [Diisodecyl phthalate, diisodecyl phthalate]
PAPSS1 mRNA expression level relative to undosed control [2]: clear decreasing trend

CCCCC(CC)COC(=O)c1ccccc1C(=O)OCC(CC)CCCC (stereo not drawn) [bis(2-ethylhexyl)phthalate]
SUOX mRNA expression level relative to undosed control [1]: significant dose-dependent decreases | PAPSS1 mRNA expression level relative to undosed control [2]: significant dose-dependent decreases

bisphenol A dimethacrylate
SUOX mRNA expression level relative to undosed control [1]: decreased in a dose-dependent manner | PAPSS1 mRNA expression level relative to undosed control [2]: decreased in a dose-dependent manner | CDO1 mRNA expression level relative to undosed control [3]: did not affect
